# Measured values as given in ChEMBL document CHEMBL1147494, “Differentiation of in vitro transcriptional repression and activation profiles of selective glucocorticoid modulators” (Bioorg Med Chem Lett, 2004).
# Target: T1, Glucocorticoid receptor (Homo sapiens, UniProt P04150)
# T1 sequence (P04150 whole entry): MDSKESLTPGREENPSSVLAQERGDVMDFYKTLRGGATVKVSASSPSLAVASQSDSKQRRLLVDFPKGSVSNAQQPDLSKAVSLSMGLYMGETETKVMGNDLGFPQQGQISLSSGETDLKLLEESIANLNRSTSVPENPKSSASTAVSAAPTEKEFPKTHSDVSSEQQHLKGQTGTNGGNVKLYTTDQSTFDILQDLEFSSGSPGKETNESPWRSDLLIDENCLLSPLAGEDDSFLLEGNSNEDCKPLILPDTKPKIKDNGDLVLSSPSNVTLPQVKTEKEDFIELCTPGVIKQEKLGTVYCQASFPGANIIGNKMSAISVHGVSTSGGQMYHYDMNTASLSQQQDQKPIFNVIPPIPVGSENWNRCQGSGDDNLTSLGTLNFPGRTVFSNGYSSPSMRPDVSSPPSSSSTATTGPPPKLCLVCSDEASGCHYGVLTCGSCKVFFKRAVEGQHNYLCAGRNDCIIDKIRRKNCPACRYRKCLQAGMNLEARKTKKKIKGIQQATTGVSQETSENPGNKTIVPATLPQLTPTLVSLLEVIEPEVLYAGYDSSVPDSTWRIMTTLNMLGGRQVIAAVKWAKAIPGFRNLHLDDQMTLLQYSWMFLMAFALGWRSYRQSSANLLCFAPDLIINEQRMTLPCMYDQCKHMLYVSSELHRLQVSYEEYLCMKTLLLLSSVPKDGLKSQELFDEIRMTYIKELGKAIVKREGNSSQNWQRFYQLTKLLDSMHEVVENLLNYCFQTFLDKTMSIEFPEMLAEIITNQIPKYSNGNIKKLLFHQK
# Assay: Inhibition of transcriptional activation in CV-1 cells expressing glucocorticoid receptor
# Type: functional, cell-based
row,Compound,IC50
1,C=CCC1Oc2cccc(OC)c2-c2ccc3c(c21)C(C)=CC(C)(C)N3 (stereo in doubt; 4a) [AL-43],33 nM
2,COc1cccc2c1-c1ccc3c(c1C(CC=C(C)C)O2)C(C)=CC(C)(C)N3 (stereo not drawn),> 5000 nM
3,C=CC(C)(C)C1Oc2cccc(OC)c2-c2ccc3c(c21)C(C)=CC(C)(C)N3 (stereo not drawn),> 5000 nM
4,COc1cccc2c1-c1ccc3c(c1C(CC=C(F)F)O2)C(C)=CC(C)(C)N3 (stereo not drawn),76 nM
5,COc1cccc2c1-c1ccc3c(c1C(C1C=C(C)CCC1)O2)C(C)=CC(C)(C)N3 (stereo not drawn),15 nM
6,COc1cccc2c1-c1ccc3c(c1[C@H]([C@H]1C=C(C)CCC1)O2)C(C)=CC(C)(C)N3,40 nM
7,C=CCC1Oc2cccc(OC)c2-c2ccc3c(c21)C(C)=CC(C)(C)N3 (stereo in doubt; (-)4a) [AL-43],14 nM
8,COC(=O)/C=C/CC1Oc2cccc(OC)c2-c2ccc3c(c21)C(C)=CC(C)(C)N3 (stereo not drawn),220 nM
9,C=CC(C)C1Oc2cccc(OC)c2-c2ccc3c(c21)C(C)=CC(C)(C)N3 (stereo not drawn),110 nM
10,C=C(CC1Oc2cccc(OC)c2-c2ccc3c(c21)C(C)=CC(C)(C)N3)C(=O)OC (stereo not drawn),> 5000 nM
11,C=C1CCCCC1C1Oc2cccc(OC)c2-c2ccc3c(c21)C(C)=CC(C)(C)N3 (stereo not drawn),> 5000 nM
12,COc1cccc2c1-c1ccc3c(c1C(CC=C1CCCC1)O2)C(C)=CC(C)(C)N3 (stereo not drawn),> 5000 nM
13,COc1cccc2c1-c1ccc3c(c1[C@@H]([C@@H]1C=C(C)CCC1)O2)C(C)=CC(C)(C)N3,> 5000 nM
14,C=C(Br)CC1Oc2cccc(OC)c2-c2ccc3c(c21)C(C)=CC(C)(C)N3 (stereo not drawn),240 nM
15,C/C=C/CC1Oc2cccc(OC)c2-c2ccc3c(c21)C(C)=CC(C)(C)N3 (stereo not drawn),150 nM

# Target: T1, Glucocorticoid receptor
# Assay: Inhibition of transcriptional repression in CV-1 cells expressing glucocorticoid receptor
# Type: functional, cell-based
row,Compound,IC50
1,C=CCC1Oc2cccc(OC)c2-c2ccc3c(c21)C(C)=CC(C)(C)N3 (stereo in doubt; 4a) [AL-43],13 nM
2,COc1cccc2c1-c1ccc3c(c1C(CC=C(C)C)O2)C(C)=CC(C)(C)N3 (stereo not drawn),23 nM
3,C=CC(C)(C)C1Oc2cccc(OC)c2-c2ccc3c(c21)C(C)=CC(C)(C)N3 (stereo not drawn),> 5000 nM
4,COc1cccc2c1-c1ccc3c(c1C(CC=C(F)F)O2)C(C)=CC(C)(C)N3 (stereo not drawn),20 nM
5,COc1cccc2c1-c1ccc3c(c1C(C1C=C(C)CCC1)O2)C(C)=CC(C)(C)N3 (stereo not drawn),7 nM
6,COc1cccc2c1-c1ccc3c(c1[C@H]([C@H]1C=C(C)CCC1)O2)C(C)=CC(C)(C)N3,19 nM
7,C=CCC1Oc2cccc(OC)c2-c2ccc3c(c21)C(C)=CC(C)(C)N3 (stereo in doubt; (-)4a) [AL-43],6.9 nM
8,COC(=O)/C=C/CC1Oc2cccc(OC)c2-c2ccc3c(c21)C(C)=CC(C)(C)N3 (stereo not drawn),87 nM
9,C=CC(C)C1Oc2cccc(OC)c2-c2ccc3c(c21)C(C)=CC(C)(C)N3 (stereo not drawn),40 nM
10,C=C(CC1Oc2cccc(OC)c2-c2ccc3c(c21)C(C)=CC(C)(C)N3)C(=O)OC (stereo not drawn),> 5000 nM
11,C=C1CCCCC1C1Oc2cccc(OC)c2-c2ccc3c(c21)C(C)=CC(C)(C)N3 (stereo not drawn),320 nM
12,COc1cccc2c1-c1ccc3c(c1C(CC=C1CCCC1)O2)C(C)=CC(C)(C)N3 (stereo not drawn),217 nM
13,COc1cccc2c1-c1ccc3c(c1[C@@H]([C@@H]1C=C(C)CCC1)O2)C(C)=CC(C)(C)N3,> 5000 nM
14,C=C(Br)CC1Oc2cccc(OC)c2-c2ccc3c(c21)C(C)=CC(C)(C)N3 (stereo not drawn),110 nM
15,C/C=C/CC1Oc2cccc(OC)c2-c2ccc3c(c21)C(C)=CC(C)(C)N3 (stereo not drawn),38 nM

# Tested on: Cell line
# Assay: Effective concentration for transcriptional activation of aromatase in Human cell native protein assay
# Type: functional, cell-based
row,Compound,EC50
1,COc1cccc2c1-c1ccc3c(c1[C@H]([C@H]1C=C(C)CCC1)O2)C(C)=CC(C)(C)N3,640 nM
2,C=CCC1Oc2cccc(OC)c2-c2ccc3c(c21)C(C)=CC(C)(C)N3 (stereo in doubt; (-)4a) [AL-43],160 nM

# Tested on: Cell line
# Assay: Effective concentration of compound for transcriptional activation of TAT in Human cell native protein assay
# Type: functional, cell-based
row,Compound,EC50
1,COc1cccc2c1-c1ccc3c(c1[C@H]([C@H]1C=C(C)CCC1)O2)C(C)=CC(C)(C)N3,110 nM
2,C=CCC1Oc2cccc(OC)c2-c2ccc3c(c21)C(C)=CC(C)(C)N3 (stereo in doubt; (-)4a) [AL-43],40 nM

# Tested on: Cell line
# Assay: Efficacy for transcriptional repression of IL-6 in Human cell native protein assay expressed as percentage of the maximal response of Dexamethasone
# Type: functional
row,Compound,Efficacy
1,COc1cccc2c1-c1ccc3c(c1[C@H]([C@H]1C=C(C)CCC1)O2)C(C)=CC(C)(C)N3,82%
2,C=CCC1Oc2cccc(OC)c2-c2ccc3c(c21)C(C)=CC(C)(C)N3 (stereo in doubt; (-)4a) [AL-43],83%

# Tested on: Cell line
# Assay: Efficacy for transcriptional […] of PGE-2 in Human cell native protein assay expressed as percentage of the maximal response of Dexamethasone
# Type: functional
row,Compound,Efficacy
1,COc1cccc2c1-c1ccc3c(c1[C@H]([C@H]1C=C(C)CCC1)O2)C(C)=CC(C)(C)N3,95%

# Tested on: Cell line
# Assay: Efficacy for transcriptional activation of TAT in Human cell native protein assay expressed as percentage of the maximal response of Dexamethasone
# Type: functional
row,Compound,Efficacy
1,COc1cccc2c1-c1ccc3c(c1[C@H]([C@H]1C=C(C)CCC1)O2)C(C)=CC(C)(C)N3,49%
2,C=CCC1Oc2cccc(OC)c2-c2ccc3c(c21)C(C)=CC(C)(C)N3 (stereo in doubt; (-)4a) [AL-43],71%

# Tested on: Cell line
# Assay: Efficacy for transcriptional activation of aromatase in Human cell native protein assay expressed as percentage of the maximal response of Dexamethasone
# Type: functional
row,Compound,Efficacy
1,COc1cccc2c1-c1ccc3c(c1[C@H]([C@H]1C=C(C)CCC1)O2)C(C)=CC(C)(C)N3,26%
2,C=CCC1Oc2cccc(OC)c2-c2ccc3c(c21)C(C)=CC(C)(C)N3 (stereo in doubt; (-)4a) [AL-43],82%

# Tested on: Cell line
# Assay: Efficacy for transcriptional activation of collagenase in Human cell native protein assay expressed as percentage of the maximal response of Dexamethasone
# Type: functional
row,Compound,Efficacy
1,COc1cccc2c1-c1ccc3c(c1[C@H]([C@H]1C=C(C)CCC1)O2)C(C)=CC(C)(C)N3,89%
2,C=CCC1Oc2cccc(OC)c2-c2ccc3c(c21)C(C)=CC(C)(C)N3 (stereo in doubt; (-)4a) [AL-43],77%

# Target: T2, Progesterone receptor (Homo sapiens) (UniProt P06401)
# T2 sequence (whole entry): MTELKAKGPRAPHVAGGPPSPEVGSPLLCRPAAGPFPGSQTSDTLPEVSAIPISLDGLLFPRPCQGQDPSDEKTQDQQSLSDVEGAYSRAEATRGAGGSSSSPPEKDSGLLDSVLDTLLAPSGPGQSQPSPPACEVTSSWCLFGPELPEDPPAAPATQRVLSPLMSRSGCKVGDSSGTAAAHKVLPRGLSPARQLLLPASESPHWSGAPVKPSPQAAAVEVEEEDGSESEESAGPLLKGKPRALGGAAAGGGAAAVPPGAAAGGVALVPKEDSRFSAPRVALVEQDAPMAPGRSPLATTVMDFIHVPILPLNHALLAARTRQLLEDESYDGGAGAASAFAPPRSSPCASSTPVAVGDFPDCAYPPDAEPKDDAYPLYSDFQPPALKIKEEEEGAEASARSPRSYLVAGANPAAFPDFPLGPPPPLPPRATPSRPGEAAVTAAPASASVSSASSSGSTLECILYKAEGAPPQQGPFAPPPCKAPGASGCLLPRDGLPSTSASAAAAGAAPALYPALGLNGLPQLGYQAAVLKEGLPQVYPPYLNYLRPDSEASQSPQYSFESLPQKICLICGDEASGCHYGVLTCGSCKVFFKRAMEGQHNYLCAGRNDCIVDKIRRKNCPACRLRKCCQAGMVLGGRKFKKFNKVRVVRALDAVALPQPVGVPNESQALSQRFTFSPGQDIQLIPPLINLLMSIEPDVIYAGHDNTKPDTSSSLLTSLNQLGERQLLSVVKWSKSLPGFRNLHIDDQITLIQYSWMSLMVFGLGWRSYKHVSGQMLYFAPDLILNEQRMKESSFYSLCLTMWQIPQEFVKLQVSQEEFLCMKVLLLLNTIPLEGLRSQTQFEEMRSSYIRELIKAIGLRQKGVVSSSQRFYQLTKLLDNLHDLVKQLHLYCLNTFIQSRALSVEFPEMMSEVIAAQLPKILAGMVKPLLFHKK
# Assay: In vitro binding affinity against progesterone receptor
# Outline: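 Competition binding assay against progesterone receptor. Replicates vary by value: single experiments in triplicate; two experiments with triplicate determinations (with standard deviation); or at least three separate experiments in triplicate (mean ± SEM).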
row,Compound,Activity
1,COc1cccc2c1-c1ccc3c(c1C(CC=C(C)C)O2)C(C)=CC(C)(C)N3 (stereo not drawn),1600 nM
2,C=CC(C)(C)C1Oc2cccc(OC)c2-c2ccc3c(c21)C(C)=CC(C)(C)N3 (stereo not drawn),> 5000 nM
3,COc1cccc2c1-c1ccc3c(c1C(CC=C(F)F)O2)C(C)=CC(C)(C)N3 (stereo not drawn),2300 nM
4,COc1cccc2c1-c1ccc3c(c1C(C1C=C(C)CCC1)O2)C(C)=CC(C)(C)N3 (stereo not drawn),980 nM
5,COc1cccc2c1-c1ccc3c(c1[C@H]([C@H]1C=C(C)CCC1)O2)C(C)=CC(C)(C)N3,710 nM
6,COC(=O)/C=C/CC1Oc2cccc(OC)c2-c2ccc3c(c21)C(C)=CC(C)(C)N3 (stereo not drawn),> 5000 nM
7,C=CC(C)C1Oc2cccc(OC)c2-c2ccc3c(c21)C(C)=CC(C)(C)N3 (stereo not drawn),> 5000 nM
8,C=C(CC1Oc2cccc(OC)c2-c2ccc3c(c21)C(C)=CC(C)(C)N3)C(=O)OC (stereo not drawn),> 5000 nM
9,C=C1CCCCC1C1Oc2cccc(OC)c2-c2ccc3c(c21)C(C)=CC(C)(C)N3 (stereo not drawn),> 5000 nM
10,COc1cccc2c1-c1ccc3c(c1C(CC=C1CCCC1)O2)C(C)=CC(C)(C)N3 (stereo not drawn),> 5000 nM
11,COc1cccc2c1-c1ccc3c(c1[C@@H]([C@@H]1C=C(C)CCC1)O2)C(C)=CC(C)(C)N3,> 5000 nM
12,C=C(Br)CC1Oc2cccc(OC)c2-c2ccc3c(c21)C(C)=CC(C)(C)N3 (stereo not drawn),> 5000 nM
13,C/C=C/CC1Oc2cccc(OC)c2-c2ccc3c(c21)C(C)=CC(C)(C)N3 (stereo not drawn),2100 nM

# Target: T2, Progesterone receptor (Homo sapiens)
# Assay: Transcriptional activation in cells expressing progesterone receptor isoform B compared to progesterone
# Type: functional
row,Compound,Efficacy
1,COc1cccc2c1-c1ccc3c(c1[C@H]([C@H]1C=C(C)CCC1)O2)C(C)=CC(C)(C)N3,13%

# Tested on: Cell line
# Assay: Effective concentration of compound for transcriptional repression of IL-6 in Human cell native protein assay
row,Compound,EC50
1,COc1cccc2c1-c1ccc3c(c1[C@H]([C@H]1C=C(C)CCC1)O2)C(C)=CC(C)(C)N3,62 nM
2,C=CCC1Oc2cccc(OC)c2-c2ccc3c(c21)C(C)=CC(C)(C)N3 (stereo in doubt; (-)4a) [AL-43],30 nM

# Tested on: Cell line
# Assay: Effective concentration of compound for transcriptional repression of PGE-2 in Human cell native protein assay
row,Compound,EC50
1,COc1cccc2c1-c1ccc3c(c1[C@H]([C@H]1C=C(C)CCC1)O2)C(C)=CC(C)(C)N3,35 nM

# Tested on: Cell line
# Assay: Effective concentration of compound for transcriptional repression of collagenase in Human cell native protein assay
row,Compound,EC50
1,COc1cccc2c1-c1ccc3c(c1[C@H]([C@H]1C=C(C)CCC1)O2)C(C)=CC(C)(C)N3,32 nM
2,C=CCC1Oc2cccc(OC)c2-c2ccc3c(c21)C(C)=CC(C)(C)N3 (stereo in doubt; (-)4a) [AL-43],37 nM

# Tested on: Cell line
# Assay: Efficacy for transcriptional repression of osteocalcin in Human cell native protein assay expressed as percentage of the maximal response of Dexamethasone
row,Compound,Efficacy
1,COc1cccc2c1-c1ccc3c(c1[C@H]([C@H]1C=C(C)CCC1)O2)C(C)=CC(C)(C)N3,38%
